Reference: ChEMBL document CHEMBL5678805, “Intermittent administration of MEK inhibitor GDC-0973 plus PI3K inhibitor GDC-0941 triggers robust apoptosis and tumor growth inhibition” (Cancer Res, 2012)
Calls of active or inactive are those of the source. No cut-off for these calls is given here.

Tests used:
[1] = tested on: A2058; experiment: Antitumor activity against human A2058 cells xenografted in mouse assessed as effect on S6 phosphorylation at 5 mg/kg, po administered daily for 4 days and measured after 8 hrs; assay type: functional, organism-based; details: time 104.0 hrs
[2] = Antitumor activity against human A375.X1 cells harboring BRAF V600E/CDKN2A E61 mutant xenografted in mouse assessed as tumor growth inhibition at 5 mg/kg, po; assay type: functional; details: A375.X1, read-out: TGI
How it was run: (§1)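 Single-agent dose ranging in human tumor xenograft mice at 2.5, 5 or 10 mg/kg oral. Tumor volume was measured by caliper as (L×W×W)/2. %TGI = 100×[1 − AUC(treatment/d)/AUC(vehicle/d)] from the fitted growth curve per dose group, relative to vehicle.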

[3] = target: Serine/threonine-protein kinase pim-1 (Homo sapiens, UniProt P11309); experiment: Inhibition of PIM1 (unknown origin)
[4] = tested on: A2058; experiment: Antitumor activity against human A2058 cells harboring BRAF V600E/PTEN deletion mutant xenografted in mouse assessed as suppression of ERK phosphorylation at 15 mg/kg, po administered every third day for 21 days and measured after 72 hrs post dose by Western blot analysis; assay type: functional, organism-based; details: time 576.0 hrs
[5] = target: Vascular endothelial growth factor receptor 2 (Homo sapiens, UniProt P35968); experiment: Inhibition of KDR (unknown origin)
Chain of Vascular endothelial growth factor receptor 2 (P35968 whole entry): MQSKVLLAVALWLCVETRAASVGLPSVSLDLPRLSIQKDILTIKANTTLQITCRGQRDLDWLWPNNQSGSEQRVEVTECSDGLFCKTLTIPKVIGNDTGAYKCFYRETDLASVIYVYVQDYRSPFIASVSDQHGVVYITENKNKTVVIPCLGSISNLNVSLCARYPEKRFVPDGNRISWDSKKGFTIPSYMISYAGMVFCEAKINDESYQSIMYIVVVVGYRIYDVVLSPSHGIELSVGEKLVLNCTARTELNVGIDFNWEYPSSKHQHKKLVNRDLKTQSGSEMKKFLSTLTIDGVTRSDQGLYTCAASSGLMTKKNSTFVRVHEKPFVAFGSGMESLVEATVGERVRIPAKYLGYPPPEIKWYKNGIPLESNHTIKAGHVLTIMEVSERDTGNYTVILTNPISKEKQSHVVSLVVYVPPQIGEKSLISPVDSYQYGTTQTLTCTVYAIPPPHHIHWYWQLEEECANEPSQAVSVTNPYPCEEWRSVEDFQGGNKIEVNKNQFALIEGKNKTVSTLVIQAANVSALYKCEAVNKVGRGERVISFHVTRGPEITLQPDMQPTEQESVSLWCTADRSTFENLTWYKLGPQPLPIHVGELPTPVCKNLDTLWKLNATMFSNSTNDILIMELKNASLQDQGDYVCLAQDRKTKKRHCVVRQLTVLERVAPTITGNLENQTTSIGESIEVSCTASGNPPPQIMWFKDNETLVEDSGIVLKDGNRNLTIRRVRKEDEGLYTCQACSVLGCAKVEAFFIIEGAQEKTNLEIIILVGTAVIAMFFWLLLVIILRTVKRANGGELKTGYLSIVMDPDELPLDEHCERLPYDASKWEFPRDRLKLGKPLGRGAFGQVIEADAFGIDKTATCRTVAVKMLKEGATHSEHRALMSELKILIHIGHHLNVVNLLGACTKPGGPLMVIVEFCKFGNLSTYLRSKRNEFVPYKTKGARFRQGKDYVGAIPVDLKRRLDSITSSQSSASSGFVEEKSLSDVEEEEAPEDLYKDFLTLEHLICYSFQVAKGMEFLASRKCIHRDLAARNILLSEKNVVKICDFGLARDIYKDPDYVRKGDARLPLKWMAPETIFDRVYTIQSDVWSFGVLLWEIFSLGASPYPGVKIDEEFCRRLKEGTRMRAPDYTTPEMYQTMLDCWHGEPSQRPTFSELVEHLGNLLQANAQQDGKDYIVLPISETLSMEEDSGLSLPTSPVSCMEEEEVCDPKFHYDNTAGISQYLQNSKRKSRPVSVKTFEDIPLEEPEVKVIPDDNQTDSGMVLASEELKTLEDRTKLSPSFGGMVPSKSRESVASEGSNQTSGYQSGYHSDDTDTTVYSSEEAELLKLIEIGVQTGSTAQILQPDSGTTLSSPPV

[6] = target: Serine/threonine-protein kinase B-raf (Homo sapiens, UniProt P15056, V600E); experiment: Inhibition of B-RAF V600E (unknown origin)
Chain of Serine/threonine-protein kinase B-raf (P15056 2-766 V600E limits assumed): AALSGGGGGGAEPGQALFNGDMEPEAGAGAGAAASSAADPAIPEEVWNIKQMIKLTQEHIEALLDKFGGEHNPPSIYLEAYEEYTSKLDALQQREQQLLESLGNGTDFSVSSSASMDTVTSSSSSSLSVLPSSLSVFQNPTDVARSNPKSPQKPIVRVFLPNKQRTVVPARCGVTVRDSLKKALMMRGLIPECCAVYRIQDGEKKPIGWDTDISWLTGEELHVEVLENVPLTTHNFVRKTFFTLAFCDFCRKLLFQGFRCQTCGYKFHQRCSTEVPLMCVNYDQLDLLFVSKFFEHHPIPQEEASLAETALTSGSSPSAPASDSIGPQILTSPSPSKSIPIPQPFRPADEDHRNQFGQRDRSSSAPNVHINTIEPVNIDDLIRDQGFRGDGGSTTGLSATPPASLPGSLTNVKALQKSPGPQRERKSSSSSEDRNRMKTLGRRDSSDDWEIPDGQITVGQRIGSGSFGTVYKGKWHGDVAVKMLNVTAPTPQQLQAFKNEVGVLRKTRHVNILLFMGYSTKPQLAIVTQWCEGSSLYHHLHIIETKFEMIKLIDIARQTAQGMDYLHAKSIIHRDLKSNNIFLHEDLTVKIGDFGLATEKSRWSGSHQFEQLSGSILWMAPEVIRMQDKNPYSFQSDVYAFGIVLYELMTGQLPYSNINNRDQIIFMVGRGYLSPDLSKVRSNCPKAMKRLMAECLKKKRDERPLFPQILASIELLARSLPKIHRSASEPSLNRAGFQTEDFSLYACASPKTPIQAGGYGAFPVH

[7] = tested on: MeWo; experiment: Antiproliferative activity against human MeWo cells assessed reduction in cell viability incubated for 4 days in presence of 4-(2-(1H-indazol-4-yl)-6-((4-(methylsulfonyl)piperazin-1-yl)methyl)thieno[3,2-d]pyrimidin-4-yl)morpholine by celltiter-glo assay; assay type: functional; details: time 4 day
How it was run: (§2)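 4-day CellTiter-Glo viability read-out on melanoma lines, cells exposed to increasing concentrations of each inhibitor alone and in combination.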

[8] = tested on: Calu-6; experiment: Antitumor activity against human Calu-6 cells harboring KRAS Q61K and TP53 R196 mutant xenografted in mouse assessed as tumor growth inhibition at 2.5 mg/kg, po; assay type: functional; details: read-out: TGI; how it was run: as §1
[9] = target: Dual specificity mitogen-activated protein kinase kinase 4 (Homo sapiens, UniProt P45985); experiment: Inhibition of MKK4 (unknown origin)
[10] = tested on: A2058; experiment: Antitumor activity against human A2058 cells xenografted in mouse assessed as tumor growth inhibition at 15 mg/kg, po administered every third day for 21 days in presence of 4-(2-(1H-indazol-4-yl)-6-((4-(methylsulfonyl)piperazin-1-yl)methyl)thieno[3,2-d]pyrimidin-4-yl)morpholine; assay type: functional; details: A2058, 504 h, time 21 day, read-out: TGI
How it was run: (§3)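 Human tumor xenografts in mice. Drugs given orally, as single agents or combined with the PI3K inhibitor. Schedules were daily (QD) or every third day (Q3D) over 21 days. Tumor volume was measured by caliper as (L×W×W)/2. %TGI = 100×[1 − AUC(treatment/d)/AUC(vehicle/d)] from fitted growth curves, with group means. Tumor lysates were immunoblotted for pS6.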

[11] = target: Mitogen-activated protein kinase kinase kinase 5 (Homo sapiens, UniProt Q99683); experiment: Inhibition of ASK1 (unknown origin)
[12] = target: Dual specificity protein kinase CLK3 (Homo sapiens, UniProt P49761); experiment: Inhibition of CLK3 (unknown origin)
Chain of Dual specificity protein kinase CLK3 (P49761 whole entry): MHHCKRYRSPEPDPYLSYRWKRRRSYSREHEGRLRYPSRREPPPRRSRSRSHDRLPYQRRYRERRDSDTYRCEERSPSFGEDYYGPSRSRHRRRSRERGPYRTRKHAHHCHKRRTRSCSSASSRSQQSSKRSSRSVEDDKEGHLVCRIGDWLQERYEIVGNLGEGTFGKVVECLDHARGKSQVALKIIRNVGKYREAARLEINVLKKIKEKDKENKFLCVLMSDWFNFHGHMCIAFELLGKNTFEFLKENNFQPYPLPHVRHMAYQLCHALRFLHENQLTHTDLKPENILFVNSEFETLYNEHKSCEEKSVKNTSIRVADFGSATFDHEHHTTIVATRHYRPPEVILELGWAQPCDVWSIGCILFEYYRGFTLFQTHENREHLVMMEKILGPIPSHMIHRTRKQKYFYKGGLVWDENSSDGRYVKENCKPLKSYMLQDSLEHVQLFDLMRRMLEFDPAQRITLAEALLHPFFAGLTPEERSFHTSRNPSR

[13] = target: Serine/threonine-protein kinase NLK (Homo sapiens, UniProt Q9UBE8); experiment: Inhibition of NLK (unknown origin)
Chain of Serine/threonine-protein kinase NLK (Q9UBE8 whole entry): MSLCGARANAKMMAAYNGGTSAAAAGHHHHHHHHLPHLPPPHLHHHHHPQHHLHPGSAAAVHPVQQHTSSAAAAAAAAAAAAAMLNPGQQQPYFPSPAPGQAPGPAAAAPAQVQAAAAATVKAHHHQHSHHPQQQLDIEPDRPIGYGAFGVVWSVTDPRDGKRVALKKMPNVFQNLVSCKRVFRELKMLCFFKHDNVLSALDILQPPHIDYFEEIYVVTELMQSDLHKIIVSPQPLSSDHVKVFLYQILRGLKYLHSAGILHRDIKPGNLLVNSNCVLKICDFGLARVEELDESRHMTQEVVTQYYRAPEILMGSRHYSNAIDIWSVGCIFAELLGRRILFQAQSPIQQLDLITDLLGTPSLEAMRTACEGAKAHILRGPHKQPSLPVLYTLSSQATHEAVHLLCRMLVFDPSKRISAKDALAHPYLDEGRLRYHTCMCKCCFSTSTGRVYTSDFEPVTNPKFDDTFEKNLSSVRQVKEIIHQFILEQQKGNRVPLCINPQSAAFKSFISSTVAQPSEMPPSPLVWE

[14] = tested on: A-375; experiment: Antitumor activity against human A-375 cells harboring BRAF V600E/CDKN2A E61 mutant xenografted in mouse assessed as tumor growth inhibition at 10 mg/kg, po; assay type: functional; details: A-375, read-out: TGI
How it was run: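 Mice carrying human tumor xenografts dosed orally once daily for 21 consecutive days. Tumor volume measured by calipers as (L×W×W)/2. %TGI = 100×[1 − AUC(treatment/day)/AUC(vehicle/day)], using the area under the fitted growth curve relative to vehicle.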

[15] = tested on: NCI-H2122; experiment: Antitumor activity against human NCI-H2122 cells harboring KRAS […]/LKB1 P281/TP53Q61L/C176Fl/CDKN2A mutant xenografted in mouse assessed as tumor growth inhibition at 5 mg/kg, po; assay type: functional; details: read-out: TGI
How it was run: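 NCI-H2122 (KRAS G12C) NSCLC xenografts in mice were dosed orally once daily for 21 consecutive days. Tumor volume was measured with calipers as (L×W×W)/2, and body weight was tracked. %TGI was derived from the area under the fitted growth curve per day versus vehicle. Group means with SEM were reported.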

[16] = target: Serine/threonine-protein kinase PAK 6 (Homo sapiens, UniProt Q9NQU5); experiment: Inhibition of PAK6 (unknown origin)
Chain of Serine/threonine-protein kinase PAK 6 (Q9NQU5 whole entry): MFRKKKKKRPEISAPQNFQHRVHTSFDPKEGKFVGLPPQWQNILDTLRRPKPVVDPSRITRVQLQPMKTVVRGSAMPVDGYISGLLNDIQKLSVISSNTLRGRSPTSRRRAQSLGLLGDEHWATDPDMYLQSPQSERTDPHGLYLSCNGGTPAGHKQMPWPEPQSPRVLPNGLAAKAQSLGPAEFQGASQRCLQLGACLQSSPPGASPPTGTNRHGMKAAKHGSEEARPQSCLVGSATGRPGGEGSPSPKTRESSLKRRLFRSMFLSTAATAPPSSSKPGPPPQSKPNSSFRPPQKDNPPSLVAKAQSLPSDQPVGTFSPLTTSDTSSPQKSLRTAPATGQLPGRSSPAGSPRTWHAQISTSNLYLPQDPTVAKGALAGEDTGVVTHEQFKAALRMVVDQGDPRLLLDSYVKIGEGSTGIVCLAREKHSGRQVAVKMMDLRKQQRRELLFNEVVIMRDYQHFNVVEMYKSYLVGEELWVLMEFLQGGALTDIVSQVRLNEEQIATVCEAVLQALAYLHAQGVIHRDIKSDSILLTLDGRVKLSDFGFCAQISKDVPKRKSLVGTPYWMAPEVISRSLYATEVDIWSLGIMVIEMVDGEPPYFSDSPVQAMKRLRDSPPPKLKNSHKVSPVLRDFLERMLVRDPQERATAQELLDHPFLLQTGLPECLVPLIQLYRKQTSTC

[17] = target: Serine/threonine-protein kinase Nek7 (Homo sapiens, UniProt Q8TDX7); experiment: Inhibition of NEK7 (unknown origin)
[18] = tested on: NCI-H460; experiment: Antitumor activity against human NCI-H460 cells harboring KRAS Q61H/PIK3CA E545K/LKB1 Q37/CDKN2A mutant xenografted in mouse assessed as tumor growth inhibition at 10 mg/kg, po; assay type: functional; details: read-out: TGI
How it was run: (§4)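 Human tumor xenografts in mice were dosed orally at the indicated mg/kg. Tumor volume was measured with calipers as (L×W×W)/2. %TGI = 100 × [1 − (AUC treatment/d)/(AUC vehicle/d)], using the area under the fitted tumor-growth curve per day for each dose group relative to vehicle.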

[19] = target: Glycogen synthase kinase-3 beta (Homo sapiens, UniProt P49841); experiment: Inhibition of GSK3beta (unknown origin)
Chain of Glycogen synthase kinase-3 beta (P49841 whole entry): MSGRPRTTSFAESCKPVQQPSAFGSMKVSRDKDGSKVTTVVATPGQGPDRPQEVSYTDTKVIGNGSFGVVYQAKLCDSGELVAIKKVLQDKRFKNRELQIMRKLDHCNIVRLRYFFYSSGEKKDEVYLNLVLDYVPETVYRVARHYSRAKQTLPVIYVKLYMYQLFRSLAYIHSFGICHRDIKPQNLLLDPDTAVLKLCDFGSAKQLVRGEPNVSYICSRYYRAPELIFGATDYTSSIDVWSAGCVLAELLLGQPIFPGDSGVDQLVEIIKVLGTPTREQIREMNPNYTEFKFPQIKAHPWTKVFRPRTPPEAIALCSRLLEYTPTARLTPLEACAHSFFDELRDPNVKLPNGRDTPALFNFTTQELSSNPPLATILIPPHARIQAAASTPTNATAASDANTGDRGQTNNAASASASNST

[20] = target: Serine/threonine-protein kinase pim-2 (Homo sapiens, UniProt Q9P1W9); experiment: Inhibition of PIM2 (unknown origin)
Chain of Serine/threonine-protein kinase pim-2 (Q9P1W9 whole entry): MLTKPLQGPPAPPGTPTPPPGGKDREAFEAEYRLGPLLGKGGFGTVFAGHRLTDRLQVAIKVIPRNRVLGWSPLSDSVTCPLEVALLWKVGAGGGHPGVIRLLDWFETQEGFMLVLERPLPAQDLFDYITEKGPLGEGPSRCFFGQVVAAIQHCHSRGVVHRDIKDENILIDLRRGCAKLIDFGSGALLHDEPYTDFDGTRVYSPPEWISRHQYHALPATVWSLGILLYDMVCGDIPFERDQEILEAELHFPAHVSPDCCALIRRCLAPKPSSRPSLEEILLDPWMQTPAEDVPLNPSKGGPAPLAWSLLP

[21] = tested on: DLD-1; experiment: Antitumor activity against human DLD-1 cells xenografted in mouse assessed as tumor growth inhibition at 3 mg/kg, po administered once a day for 21 days in presence of 4-(2-(1H-indazol-4-yl)-6-((4-(methylsulfonyl)piperazin-1-yl)methyl)thieno[3,2-d]pyrimidin-4-yl)morpholine; assay type: functional; details: DLD-1, 504 h, time 21 day, read-out: TGI; how it was run: as §3
[22] = tested on: 888-mel; experiment: Inhibition of ERK phosphorylation in human 888-mel cells incubated for 24 hrs by immunoblotting analysis; assay type: cell-based
[23] = tested on: MIA PaCa-2; experiment: Antitumor activity against human MIA PaCa-2 cells harboring KRAS G12C/NOTCH1 L2458V mutant xenografted in mouse assessed as tumor growth inhibition at 5 mg/kg, po; assay type: functional; details: read-out: TGI; how it was run: as §4
[24] = target: RAC-beta serine/threonine-protein kinase (Homo sapiens, UniProt P31751); experiment: Inhibition of Akt2 (unknown origin)
Chain of RAC-beta serine/threonine-protein kinase (P31751 whole entry): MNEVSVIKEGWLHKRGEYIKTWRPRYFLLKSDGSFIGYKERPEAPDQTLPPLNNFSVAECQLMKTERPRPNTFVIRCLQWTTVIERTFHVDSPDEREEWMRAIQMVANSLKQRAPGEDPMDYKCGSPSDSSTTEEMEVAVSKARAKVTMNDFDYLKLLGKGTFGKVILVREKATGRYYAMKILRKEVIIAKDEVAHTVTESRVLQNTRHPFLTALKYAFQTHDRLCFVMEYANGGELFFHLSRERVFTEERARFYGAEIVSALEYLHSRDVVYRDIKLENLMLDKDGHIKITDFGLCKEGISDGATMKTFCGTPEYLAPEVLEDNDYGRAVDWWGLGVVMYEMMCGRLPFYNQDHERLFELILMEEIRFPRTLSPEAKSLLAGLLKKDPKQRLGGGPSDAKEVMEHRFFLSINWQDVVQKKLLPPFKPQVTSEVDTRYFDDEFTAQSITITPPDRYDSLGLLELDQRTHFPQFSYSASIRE

[25] = tested on: Malme-3M; experiment: Antiproliferative activity against human Malme-3M cells assessed reduction in cell viability incubated for 4 days in presence of 4-(2-(1H-indazol-4-yl)-6-((4-(methylsulfonyl)piperazin-1-yl)methyl)thieno[3,2-d]pyrimidin-4-yl)morpholine by celltiter-glo assay; assay type: functional; details: time 4 day; how it was run: as §2
[26] = target: Mitogen-activated protein kinase 3 (Homo sapiens, UniProt P27361); experiment: Inhibition of ERK1 (unknown origin)
[27] = tested on: A2058; experiment: Antitumor activity against human A2058 cells harboring BRAF V600E/PTEN deletion mutant xenografted in mouse assessed as suppression of ERK phosphorylation at 15 mg/kg, po administered every third day for 21 days and measured after 8 hrs post dose by western blot analysis; assay type: functional, organism-based; details: time 512.0 hrs

Structure (SMILES): O=C(c1ccc(F)c(F)c1Nc1ccc(I)cc1F)N1CC(O)([C@@H]2CCCCN2)C1 [COBIMETINIB]
- Activity [1]: Active
- inhibition in vivo at 5 mg/kg [2]: 106%
- IC50 [3]: > 10 µM
- Activity [4]: Active
- IC50 [5]: > 10 µM
- IC50 [6]: > 10 µM
- Activity [7]: 60%
- inhibition in vivo at 2.5 mg/kg [8]: 27.5%
- IC50 [9]: > 10 µM
- inhibition in vivo at 15 mg/kg [10]: 83%
- IC50 [11]: > 10 µM
- IC50 [12]: > 10 µM
- IC50 [13]: > 10 µM
- inhibition in vivo at 10 mg/kg [14]: 122%
- inhibition in vivo at 5 mg/kg [15]: 49%
- IC50 [16]: > 10 µM
- IC50 [17]: > 10 µM
- inhibition in vivo at 10 mg/kg [18]: 9%
- IC50 [19]: > 10 µM
- IC50 [20]: > 10 µM
- inhibition in vivo at 3 mg/kg [21]: 88%
- inhibition [22]: Active
- inhibition in vivo at 5 mg/kg [23]: 6%
- IC50 [24]: > 10 µM
- Activity [25]: 60%
- IC50 [26]: > 10 µM
- Activity [27]: Active
